Data published in article PMC7814360 (Investigative Ophthalmology & Visual Science, 2021).
Ends that are not written are not given here.

Tests used:
HRECs [1] = assay: Cellular uptake, flow cytometry quantitative analysis; assay type: in vitro ADME, human; details: 200 µM, three independent assays
Method in brief: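 HRECs were seeded at 1 × 10^6 on a 30-mm plate. At confluence they were exposed to FITC-labeled test peptide at 200 μM in complete medium for 30 min, 1, 6, 12 and 24 h. Cells were washed, trypsinized, resuspended in PBS and kept dark. FITC-positive cell number and mean fluorescence intensity were read by flow cytometry. Three independent assays; means ± SEM.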

HRECs [2] = assay: Cell migration; assay type: cell-based, human; details: 25 ng/mL VEGF; 200 µM H-KI20 or H-KI20S, or 12.5 mg/mL bevacizumab; 12 hours; three independent assays
HRECs [3] = assay: Tube formation assay on Matrigel; assay type: cell-based, human; details: 25 ng/mL VEGF, three independent assays
Method in brief: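 About 2 × 10^4 HRECs were seeded on Matrigel-precoated wells, with or without 25 ng/mL VEGF, alongside test peptides or Avastin. Incubation was at 37°C for four hours per methods (three hours per legend). Three random fields per well were photographed, and total tube length and branch points were quantified by ImageJ. Three independent assays; means ± SEM.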

HRECs [4] = assay: Cytotoxicity, MTS; assay type: cell-based, human; details: H-KI20 at different concentrations; three independent assays
Method in brief: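 HRECs were seeded in 96-well plates at […]. They were treated with VEGF or test peptide, and viability was read by MTS following the manufacturer's protocol.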

JNK2 = JNK2 (Homo sapiens, UniProt P45984); assay: Surface plasmon resonance; assay type: binding
Sequence of JNK2 (P45984 whole entry): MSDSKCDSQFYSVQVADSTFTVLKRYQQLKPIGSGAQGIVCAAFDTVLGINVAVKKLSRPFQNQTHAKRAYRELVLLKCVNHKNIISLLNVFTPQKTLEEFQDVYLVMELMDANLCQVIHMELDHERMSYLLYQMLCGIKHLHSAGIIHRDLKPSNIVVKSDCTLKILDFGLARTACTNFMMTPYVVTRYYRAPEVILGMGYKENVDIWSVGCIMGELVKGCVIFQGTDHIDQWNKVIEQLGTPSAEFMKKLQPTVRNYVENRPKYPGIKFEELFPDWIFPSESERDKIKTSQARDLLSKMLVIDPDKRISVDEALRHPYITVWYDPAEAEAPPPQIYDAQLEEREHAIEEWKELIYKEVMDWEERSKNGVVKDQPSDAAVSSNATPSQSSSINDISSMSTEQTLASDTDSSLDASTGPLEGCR
Method in brief: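 SPR was run on a Biacore T200. The chip was conditioned with 500 mM EDTA and 100 mM NaOH. Recombinant human JNK2 at 27.5 μg/mL was captured on an NTA chip at 10 μL/min. Serial peptide concentrations were injected in PBS with 0.05% Tween-20, pH 7.4, at 25°C (association 120 s, dissociation 180 s). Double reference subtraction was applied, then a global Langmuir 1:1 fit.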

[5] = system: cornea neovascularization; details: topical application of high concentrations; cited from earlier work
[6] = Quantification of H-KI20 in ocular tissues after topical instillation; assay type: in vivo; details: mouse CNV model, 0.5, 1 and 3 hours after topical instillation, PRM
Method in brief: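 Choroidal neovascularization was induced in adult C57BL/6J mice with four 532-nm laser burns (100 ms, 50 μm, 120 mW) around the optic disc. On day 7, 6 μL of FITC-labeled test peptide (2 mM) was instilled topically six times at 10-min intervals (n = 3 per group). At 0.5, 1 and 3 h, sclera–choroid–RPE complex and retina were trypsin-digested. A 100 ng/mL stable-isotope-labeled internal standard was spiked in, and samples were quantified by nano-UPLC–Orbitrap PRM.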

retina = assay: Histologic examination of retina after intravitreal injection; assay type: in vivo, mouse; details: 50 or 75 mM H-KI20 intravitreal, five days later, mice
HRECs [7] = assay: High-content image analysis, cell roundness; assay type: cell-based, human; details: H-KI20 alone, 30 hours, Operetta HCA, interval 0.5 h
Method in brief: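 About 3 × 10^4 HRECs/well were plated in 12-well plates and allowed to attach overnight. Test compound was added 2 h before imaging. Cells were imaged live in an Operetta high-content system for […] at 0.5-h intervals. Roundness is a shape index normalized to 1.0 for a perfect circle, decreasing for elongated or irregular cells.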

[8] = Stability assay of H-KI20 in aqueous solutions; assay type: physicochemical; details: 200 µg/mL, HPLC

Substance: FITC-H-KI20: FITC-labeled H-KI20 used to test cellular permeability (IIGKGRSYKGTVSITKSGIK; also: FITC-labeled, site not given here)
- mean fluorescence intensity (MFI) compared with untreated cells (HRECs [1]; 30 minutes): 217 fold
- MFI after 24 hours compared with that after 30 minutes (HRECs [1]; 24 hours vs 30 minutes): 3.67 fold

Substance: Bevacizumab [Avastin]
- migration of VEGF-stimulated HRECs (wound closure) (HRECs [2]): inhibited the migration of cells significantly
- VEGF-induced tube formation (tube length and branch points) (HRECs [3]): significantly inhibited

Substance: IIGKGRSYKGTVSITKSGIK [H-KI20]
- cytotoxicity / proliferation of HRECs (MTS) (HRECs [4]): no effect on the proliferation of HRECs
- Kd (JNK2): 83.7 µM
- cell ultrastructure of cornea and conjunctiva [5]: no effect on the cell ultrastructure of cornea and conjunctiva
- persistence of concentration in ocular tissues after topical instillation [6]: maintained for at least three hours
- retinal histology (HE) after intravitreal injection (retina): All layers of the retina were normal and intact, without edema or inflammatory or immune reactions
- cell roundness (HRECs [7]): no effect on the roundness of cells
- stability at 4°C compared with 37°C ([8]; BSS, PBS and HBS, n = 4 or 5): more stable
- stability in H2O and PBS ([8]; H2O and PBS pH 7.4, 37°C, incubation for 24 or 48 hours): partially degraded
